# Laboratory results reported in PubChem BioAssay AID623971 (Broad Institute, 2012).
# Values joined by “and” are separate entries in the source; they are usually repeats but may differ in a detail not shown here. Equal entries are not always repeated. Active and inactive are the calls of the source.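 The calls were made as follows: active = compounds lowering yeast growth whose fitted half-maximal concentration is at most twice the top tested dose; inconclusive = flat curve with moderate growth inhibition, or a poor curve fit; inactive = the rest.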
# Tested on: S. cerevisiae growth in glucose, OD600, 48 h
# Experiment: yeast growth reduction with glucose carbon source – OD600, powder samples, set 3, dose response (AID 623971)
# Details: not given
# Method in brief: (§1)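 Assay system: Saccharomyces cerevisiae yeast cells, whole-organism growth assay | Medium: CSM growth medium supplemented with glucose | Incubation: Yeast exposure 48 h at 30 °C, static, humidified | Technique: OD600 absorbance | Read-out: Yeast growth inhibition, seen as decrease in OD600 signal | Benchmarks: Positive control amphotericin B at 10 µM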
row,Compound,AC50 [nM]
1,CC1/C=C/C=C\C=C\C=C\C=C\C=C\C=C\C(O[C@H]2OC(C)C(O)C(N)C2O)CC2OC(O)(CC(O)CC(O)C(O)CCC(O)CC(O)CC(=O)OC(C)C(C)C1O)CC(O)C2C(=O)O (stereo partly drawn),384

# Tested on: not listed separately
# Experiment: as above
# Details: S. cerevisiae growth in glucose, OD600, 48 h; at 3 µM (top of the series)
# Method in brief: as §1
row,Compound,"activity change, negative = growth inhibition"
1,CCOC(=O)N1C(=O)C2(CCCCC2)N(c2ccc(C#N)cc2)C1=S,-21.5% (inactive)
2,CCOC(=O)N1C(=O)C2(CCCCC2)N(c2ccccc2)C1=S,-11.6% (inactive)
3,CCOC(=O)N1C(=O)C2(CCCCC2)N(c2cccc(C)c2)C1=S,-4.85% (inactive)
4,CCOC(=O)N1C(=O)C2(CCCCC2)N(c2ccc(F)cc2)C1=S,-4.53% (inactive)
5,C/C=C/[C@@H]1[C@H]2C[C@@H](C)CC[C@@H]2C(C)=C[C@H]1C(=O)c1c(O)c(-c2ccc(O)cc2)c[nH]c1=O,-5.04% (inactive)
6,CCOC(=O)N1C(=O)C2(CCCCC2)N(c2ccc(C)cc2)C1=S,-5.09% (inactive) and -19.8% (inactive)
7,CCOC(=O)N1C(=O)C2(CCCCC2)N(c2ccc(Cl)cc2)C1=S,-15.5% (inactive)
